ChEMBL document CHEMBL1125291, “New 8-(trifluoromethyl)-substituted quinolones. The benefits of the 8-fluoro group with reduced phototoxic risk” (1992)
In brackets after ≈: the same amount, converted by molar mass.

Legend:
Pseudomonas aeruginosa [1] = experiment: In vivo efficacy (orally) against Pseudomonas aeruginosa in mouse protection test; format: functional; conditions: Pseudomonas aeruginosa, po; read-out: PD50
Summary of the method: (§1)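 Acute lethal systemic infections in female Charles River CD-1 mice. A single dose was given at challenge, orally by gavage or by subcutaneous injection. PD50 (median protective dose, mg/kg) was determined.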

Pseudomonas aeruginosa [2] = experiment: Minimum inhibitory concentration (MIC) against gram negative bacteria Pseudomonas aeruginosa UI-18.; format: functional; conditions: Pseudomonas aeruginosa; read-out: MIC
Summary of the method: (§2)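 MICs were determined by standard broth microtitration against 11 Gram-positive and Gram-negative organisms, in µg/mL. Values come from duplicate or triplicate experiments and are accurate to ±50%.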

Klebsiella pneumoniae = experiment: Minimum inhibitory concentration (MIC) against gram negative bacteria Klebsiella pneumoniae MGH-2.; format: functional; conditions: Klebsiella pneumoniae; read-out: MIC; summary of the method: as §2
Mus musculus [3] = species: Mus musculus; experiment: Days of the first positive reaction in […] mice.; format: functional
Summary of the method: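 Phototoxic skin reaction test in depilated female CD-1 mice. A single oral dose (gavage) or subcutaneous dose was given, followed 1 h later by 3 h of UVA exposure (320–400 nm). The regimen was repeated for up to 4 consecutive days, with initial doses of 30, 100 and 300 mg/kg. PTD50 was derived by the probit method. The first day of positive reaction and the no-effect dose were taken from the raw data.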

Escherichia coli [4] = experiment: In vivo efficacy in mouse protection test in Escherichia coli Vogel administered by subcutaneous injection.; format: functional; conditions: Escherichia coli, sc; read-out: PD50; summary of the method: as §1
Escherichia coli [5] = experiment: In vivo efficacy in mouse protection test in Escherichia coli Vogel dose administered orally by gavage.; format: functional; conditions: Escherichia coli, po; read-out: PD50; summary of the method: as §1
Streptococcus pyogenes [6] = experiment: In vivo efficacy (orally) against Streptococcus pyogenes C-203 in mouse protection test; format: functional; conditions: Streptococcus pyogenes, po; read-out: PD50; summary of the method: as §1
[7] = Minimum inhibitory concentration (MIC) against gram negative bacteria Prot. rettgeri M-1771.; format: functional, Providencia rettgeri; conditions: Providencia rettgeri; read-out: MIC; summary of the method: as §2
Mus musculus [8] = experiment: Maximum tolerance dose was measured for phototoxic skin reaction by po administration; format: functional
Streptococcus pneumoniae [9] = experiment: In vivo efficacy (s.c.) against Streptococcus pneumoniae SV-1 in mouse protection test; format: functional; conditions: Streptococcus pneumoniae, sc; read-out: PD50; summary of the method: as §1
Escherichia coli [10] = experiment: Minimum inhibitory concentration (MIC) against gram negative bacteria Escherichia coli H-560.; format: functional; conditions: Escherichia coli; read-out: MIC; summary of the method: as §2
Streptococcus pneumoniae [11] = experiment: Minimum inhibitory concentration (MIC) against gram positive bacteria Streptococcus pneumoniae SV-1.; format: functional; conditions: Streptococcus pneumoniae; read-out: MIC; summary of the method: as §2
Staphylococcus aureus [12] = experiment: Minimum inhibitory concentration (MIC) against gram positive bacteria Staphylococcus aureus UC-76.; format: functional; conditions: Staphylococcus aureus; read-out: MIC; summary of the method: as §2
Pseudomonas aeruginosa [13] = experiment: In vivo efficacy (s.c.) against Pseudomonas aeruginosa in mouse protection test; format: functional; conditions: Pseudomonas aeruginosa, sc; read-out: PD50; summary of the method: as §1
Mus musculus [14] = species: Mus musculus; experiment: Dose which has no effect to induce phototoxic reaction in 50% of mice by probit method.; format: functional
Streptococcus pyogenes [15] = experiment: In vivo efficacy (s.c.) against Streptococcus pyogenes C-203 in mouse protection test; format: functional; conditions: Streptococcus pyogenes, sc; read-out: PD50; summary of the method: as §1
Staphylococcus aureus [16] = experiment: Minimum inhibitory concentration (MIC) against gram positive bacteria Staphylococcus aureus H-228.; format: functional; conditions: Staphylococcus aureus; read-out: MIC; summary of the method: as §2
Streptococcus pyogenes [17] = experiment: Minimum inhibitory concentration (MIC) against gram positive bacteria Streptococcus pyogenes C-203.; format: functional; conditions: Streptococcus pyogenes; read-out: MIC; summary of the method: as §2
Mus musculus [18] = species: Mus musculus; experiment: Dose required to induce phototoxic reaction in 50% of mice by probit method at different dosage forms.; format: functional
Escherichia coli [19] = experiment: Minimum inhibitory concentration (MIC) against gram negative bacteria Escherichia coli Vogel.; format: functional; conditions: Escherichia coli; read-out: MIC; summary of the method: as §2
Enterococcus faecalis = experiment: Minimum inhibitory concentration (MIC) against gram positive bacteria Streptococcus faecalis MGH-2.; format: functional; conditions: Enterococcus faecalis; read-out: MIC; summary of the method: as §2
Streptococcus pneumoniae [20] = experiment: In vivo efficacy (orally) against Streptococcus pneumoniae SV-1 in mouse protection test; format: functional; conditions: Streptococcus pneumoniae, po; read-out: PD50; summary of the method: as §1
Mus musculus [21] = species: Mus musculus; experiment: Number of mice which show positive phototoxic reaction in 5 mice; format: functional
Enterobacter cloacae = experiment: Minimum inhibitory concentration (MIC) against gram negative bacteria Enterobacter cloacae MA-2646.; format: functional

Structure (SMILES) | MIC (Pseudomonas aeruginosa [2]) | MIC (Klebsiella pneumoniae) | Day of first positve reaction (Mus musculus [3]) | ED50 (Escherichia coli [4]) | ED50 (Escherichia coli [5]) | MIC [7] | MTD (Mus musculus [8]) | ED50 (Streptococcus pneumoniae [9]) | MIC (Escherichia coli [10]) | MIC (Streptococcus pneumoniae [11]) | MIC (Staphylococcus aureus [12]) | No effect dose (Mus musculus [14]) | MIC (Staphylococcus aureus [16]) | MIC (Streptococcus pyogenes [17]) | PTD50 (Mus musculus [18]) | MIC (Escherichia coli [19]) | MIC (Enterococcus faecalis) | ED50 (Streptococcus pneumoniae [20]) | No. of pos rxns (Mus musculus [21]) | MIC (Enterobacter cloacae) | also measured
CCn1cc(C(=O)O)c(=O)c2cc(F)c(N3CCN(C)CC3)cc21 [PEFLOXACIN] | 0.4 µg/mL (≈ 1.2 µM) | 0.05 µg/mL (≈ 0.15 µM) | 4 | 2 mg/kg | 3 mg/kg | 0.05 µg/mL (≈ 0.15 µM) | 300 mg/kg | 96 mg/kg | 0.1 µg/mL (≈ 0.3 µM) | 0.8 µg/mL (≈ 2.4 µM) | 0.1 µg/mL (≈ 0.3 µM) | >172 mg/kg | 0.2 µg/mL (≈ 0.6 µM) | 0.8 µg/mL (≈ 2.4 µM) | 265 mg/kg | 0.025 µg/mL (≈ 0.075 µM) | 0.8 µg/mL (≈ 2.4 µM) | > 200 mg/kg | 2 | – | ED50 (Pseudomonas aeruginosa [1]): 38 mg/kg; ED50 (Streptococcus pyogenes [6]): 110 mg/kg; ED50 (Pseudomonas aeruginosa [13]): 26 mg/kg; ED50 (Streptococcus pyogenes [15]): 94 mg/kg
CC1(CN)CCN(c2c(F)cc3c(=O)c(C(=O)O)cn(C4CC4)c3c2F)C1 (stereo not drawn) | 0.4 µg/mL (≈ 1.06 µM) | 0.025 µg/mL (≈ 0.0662 µM) | 1 | 3 mg/kg | 1.8 mg/kg | 0.05 µg/mL (≈ 0.132 µM) | 30 mg/kg | 0.3 mg/kg | 0.006 µg/mL (≈ 0.0159 µM) | 0.003 µg/mL (≈ 0.00795 µM) | – | <30 mg/kg | 0.013 µg/mL (≈ 0.0344 µM) | 0.003 µg/mL (≈ 0.00795 µM) | <30 mg/kg | 0.013 µg/mL (≈ 0.0344 µM) | 0.006 µg/mL (≈ 0.0159 µM) | 1.2 mg/kg | 5 | 0.013 µg/mL (≈ 0.0344 µM) | –
NC1CCN(c2c(F)cc3c(=O)c(C(=O)O)cn(C4CC4)c3c2F)CC1 | 0.8 µg/mL (≈ 2.2 µM) | 0.1 µg/mL (≈ 0.275 µM) | 2 | 1.2 mg/kg | 3.7 mg/kg | 0.2 µg/mL (≈ 0.55 µM) | 100 mg/kg | 3.6 mg/kg | 0.05 µg/mL (≈ 0.138 µM) | 0.4 µg/mL (≈ 1.1 µM) | 0.025 µg/mL (≈ 0.0688 µM) | 30 mg/kg | 0.1 µg/mL (≈ 0.275 µM) | 0.4 µg/mL (≈ 1.1 µM) | 55 mg/kg | 0.1 µg/mL (≈ 0.275 µM) | 0.2 µg/mL (≈ 0.55 µM) | 15 mg/kg | 5 | 0.1 µg/mL (≈ 0.275 µM) | –
CCNCC1CCN(c2c(F)cc3c(=O)c(C(=O)O)cn(C4CC4)c3c2F)C1 (stereo not drawn) [PD-117558] | 0.4 µg/mL (≈ 1.02 µM) | 0.2 µg/mL (≈ 0.511 µM) | 1 | 1 mg/kg | 4.2 mg/kg | 0.4 µg/mL (≈ 1.02 µM) | 30 mg/kg | 1.9 mg/kg | 0.013 µg/mL (≈ 0.0332 µM) | 0.025 µg/mL (≈ 0.0639 µM) | 0.006 µg/mL (≈ 0.0153 µM) | 30 mg/kg | 0.05 µg/mL (≈ 0.128 µM) | – | <30 mg/kg | 0.05 µg/mL (≈ 0.128 µM) | 0.025 µg/mL (≈ 0.0639 µM) | 3.3 mg/kg | 5 | 0.1 µg/mL (≈ 0.255 µM) | ED50 (Pseudomonas aeruginosa [1]): 59 mg/kg; ED50 (Streptococcus pyogenes [6]): 1.8 mg/kg; ED50 (Pseudomonas aeruginosa [13]): 40 mg/kg; ED50 (Streptococcus pyogenes [15]): 0.5 mg/kg
CC1(CN)CCN(c2c(F)cc3c(=O)c(C(=O)O)cn(C4CC4)c3c2C(F)(F)F)C1 (stereo not drawn) | 3.1 µg/mL (≈ 7.25 µM) | 0.4 µg/mL (≈ 0.936 µM) | 0 | 3.1 mg/kg | 8.5 mg/kg | 0.8 µg/mL (≈ 1.87 µM) | 100 mg/kg | 0.4 mg/kg | 0.1 µg/mL (≈ 0.234 µM) | 0.05 µg/mL (≈ 0.117 µM) | 0.013 µg/mL (≈ 0.0304 µM) | 100 mg/kg | 0.05 µg/mL (≈ 0.117 µM) | 0.05 µg/mL (≈ 0.117 µM) | >100 mg/kg | 0.2 µg/mL (≈ 0.468 µM) | 0.2 µg/mL (≈ 0.468 µM) | 1.1 mg/kg | 0 | 0.2 µg/mL (≈ 0.468 µM) | –
C[C@@H]1CN(c2c(F)cc3c(=O)c(C(=O)O)cn(C4CC4)c3c2F)CCN1 | 0.4 µg/mL (≈ 1.1 µM) | 0.025 µg/mL (≈ 0.0688 µM) | 4 | 0.2 mg/kg | 0.7 mg/kg | 0.1 µg/mL (≈ 0.275 µM) | 30 mg/kg | – | 0.1 µg/mL (≈ 0.275 µM) | 0.4 µg/mL (≈ 1.1 µM) | 0.1 µg/mL (≈ 0.275 µM) | <30 mg/kg | 0.2 µg/mL (≈ 0.55 µM) | 0.2 µg/mL (≈ 0.55 µM) | 43 mg/kg | 0.025 µg/mL (≈ 0.0688 µM) | 0.4 µg/mL (≈ 1.1 µM) | – | 1 | 0.025 µg/mL (≈ 0.0688 µM) | ED50 (Streptococcus pyogenes [6]): 14 mg/kg; ED50 (Streptococcus pyogenes [15]): 7.2 mg/kg
NC1CCN(c2cc3c(cc2F)c(=O)c(C(=O)O)cn3C2CC2)CC1 | 3.1 µg/mL (≈ 8.98 µM) | 0.8 µg/mL (≈ 2.32 µM) | 0 | 3.8 mg/kg | 18 mg/kg | 1.6 µg/mL (≈ 4.63 µM) | 100 mg/kg | – | 0.4 µg/mL (≈ 1.16 µM) | 0.4 µg/mL (≈ 1.16 µM) | 0.2 µg/mL (≈ 0.579 µM) | 100 mg/kg | 1.6 µg/mL (≈ 4.63 µM) | 0.4 µg/mL (≈ 1.16 µM) | >100 mg/kg | 0.4 µg/mL (≈ 1.16 µM) | 0.8 µg/mL (≈ 2.32 µM) | – | 0 | 0.4 µg/mL (≈ 1.16 µM) | –
